Results on 17 molecules are retold here after ChEMBL document CHEMBL4138258 (ACS Med Chem Lett, 2017).

A word on the EC50: it is the midpoint of the concentration-response curve. One may read the Emax as the maximal effect, on the per cent scale that the assay sets. In general, half-life refers to how long it takes for the measured level to halve.

Where only a bound is given, the exact number is not on record here.

Data set [1] addresses T1, Cannabinoid receptor 2 (Homo sapiens, UniProt P34972). In words: Agonist activity at recombinant human CB2 receptor expressed in HEK293 cells assessed as increase in beta arrestin recruitment measured after 2 to 3 hrs by PathHunter assay. The format is functional, cell-based. On the technique in general: Activated receptors often draw arrestin, which recruitment assays turn into a signal.

In data set [2] the target is T1, Cannabinoid receptor 2. Briefly: Agonist activity at recombinant human CB2 receptor expressed in HEK293 cells assessed as increase in beta arrestin recruitment measured after 2 to 3 hrs by PathHunter assay relative to CP55940. The format is functional, cell-based.
Data set [3] concerns the target T2, Cannabinoid receptor 1 (Homo sapiens, UniProt P21554). Briefly: Agonist activity at recombinant human CB1 receptor expressed in HEK293 cells assessed as increase in beta arrestin recruitment measured after 2 to 3 hrs by PathHunter assay. The format is functional, cell-based.
Data set [4] addresses T3, Cannabinoid receptor 2 (Rattus norvegicus, UniProt Q9QZN9).
T3 sequence (Q9QZN9 whole entry): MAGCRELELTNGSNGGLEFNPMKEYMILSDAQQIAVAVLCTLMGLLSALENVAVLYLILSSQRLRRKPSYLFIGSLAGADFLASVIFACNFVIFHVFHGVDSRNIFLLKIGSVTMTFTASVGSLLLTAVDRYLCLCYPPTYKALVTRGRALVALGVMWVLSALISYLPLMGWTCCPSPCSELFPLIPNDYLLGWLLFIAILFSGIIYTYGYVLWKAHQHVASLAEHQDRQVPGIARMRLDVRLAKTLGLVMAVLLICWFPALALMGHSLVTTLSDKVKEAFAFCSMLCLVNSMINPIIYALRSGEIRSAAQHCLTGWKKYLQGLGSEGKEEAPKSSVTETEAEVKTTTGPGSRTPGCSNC
In words: Agonist activity at recombinant rat CB2 receptor expressed in HEK293 cells assessed as increase in beta arrestin recruitment measured after 2 to 3 hrs by PathHunter assay. Format: functional, cell-based.

Data set [5] has as its target T4, Cannabinoid receptor 2 (Rattus norvegicus) (UniProt Q9QZN9).
T4 sequence (whole entry): T3 sequence (Q9QZN9 whole entry)
Briefly: Agonist activity at recombinant rat CB2 receptor expressed in HEK293 cells assessed as increase in beta arrestin recruitment measured after 2 to 3 hrs by PathHunter assay relative to CP55940. Format: functional, cell-based. A digest of the protocol:
(§1)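 Beta-arrestin recruitment EC50 is the mean of three or more independent experiments (logSD < 0.4). Intrinsic activity (Emax) is expressed relative to CP-55,940 set at 100.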

Data set [6] deals with Cannabinoid receptor 1 (Rattus norvegicus, UniProt P20272). Briefly: Agonist activity at recombinant rat CB1 receptor expressed in HEK293 cells assessed as increase in beta arrestin recruitment measured after 2 to 3 hrs by PathHunter assay. The format is functional, cell-based.
Chain of Cannabinoid receptor 1 (Rattus norvegicus, UniProt P20272) (P20272 whole entry): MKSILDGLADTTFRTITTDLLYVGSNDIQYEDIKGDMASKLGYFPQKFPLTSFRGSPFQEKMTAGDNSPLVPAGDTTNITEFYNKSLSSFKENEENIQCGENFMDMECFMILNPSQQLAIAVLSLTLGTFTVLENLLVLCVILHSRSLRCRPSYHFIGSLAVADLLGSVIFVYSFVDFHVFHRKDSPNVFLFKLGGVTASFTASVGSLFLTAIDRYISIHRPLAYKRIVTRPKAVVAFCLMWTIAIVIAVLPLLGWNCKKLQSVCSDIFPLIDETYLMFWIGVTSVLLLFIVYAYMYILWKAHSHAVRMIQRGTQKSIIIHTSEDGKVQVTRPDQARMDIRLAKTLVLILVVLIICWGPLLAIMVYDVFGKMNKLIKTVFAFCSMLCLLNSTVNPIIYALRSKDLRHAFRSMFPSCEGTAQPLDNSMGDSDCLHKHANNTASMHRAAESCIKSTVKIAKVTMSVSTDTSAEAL
Data set [7] can be described thus: Half life in human liver microsomes. The format is ADME, microsome.
The nature of data set [8]: Half life in rat liver microsomes. Format: ADME, microsome. Background: Liver microsomes are vesicles of endoplasmic reticulum, rich in cytochrome P450 enzymes.
A short description of data set [9]: Half life in mouse liver microsomes. The format is ADME, microsome.
A short description of data set [10]: Ratio of drug level in brain to plasma in Sprague-Dawley rat at 3 mg/kg, po measured after 2 hrs. Format: ADME, organism-based. The following applies: brain and plasma, read-out: BPR.
For data set [11], the target named is T4, Cannabinoid receptor 2 (Rattus norvegicus). In words: Induction of recombinant HA-tagged rat CB2 receptor internalization expressed in CHOK1 cells at 10 uM measured after 1 hr by time-resolved flow cytometry relative to CP55940. The format is functional, cell-based.
Data set [12] deals with Cannabinoid receptor 1 (Rattus norvegicus) (UniProt P20272). In words: Agonist activity at recombinant rat CB1 receptor expressed in HEK293 cells assessed as increase in beta arrestin recruitment measured after 2 to 3 hrs by PathHunter assay relative to CP55940. Format: functional, cell-based. A digest of the protocol: as §1
Chain of Cannabinoid receptor 1 (Rattus norvegicus) (P20272 whole entry): as above
For data set [13], the target named is T2, Cannabinoid receptor 1. In words: Agonist activity at recombinant human CB1 receptor expressed in HEK293 cells assessed as increase in beta arrestin recruitment measured after 2 to 3 hrs by PathHunter assay relative to CP55940. The format is functional, cell-based. A digest of the protocol:
as §1

Data set [14] concerns Rattus norvegicus. In words: Toxicity in Sprague-Dawley rat assessed as decrease in core body temperature at 0.3 mg/kg, po measured after 60 mins by rectal probe method. Format: organism-based. The following applies: in vivo, 1 h.
Data set [15] has as its system Rattus norvegicus. In words: Toxicity in Sprague-Dawley rat assessed as change in body temperature up to 100 mg/kg, po. The format is organism-based. The following applies: in vivo.
The subject of data set [16] is Rattus norvegicus. In words: Toxicity in Sprague-Dawley rat assessed as effect on locomotor activity up to 100 mg/kg, po. The following applies: in vivo. The format is organism-based.

T2 sequence (P21554 whole entry): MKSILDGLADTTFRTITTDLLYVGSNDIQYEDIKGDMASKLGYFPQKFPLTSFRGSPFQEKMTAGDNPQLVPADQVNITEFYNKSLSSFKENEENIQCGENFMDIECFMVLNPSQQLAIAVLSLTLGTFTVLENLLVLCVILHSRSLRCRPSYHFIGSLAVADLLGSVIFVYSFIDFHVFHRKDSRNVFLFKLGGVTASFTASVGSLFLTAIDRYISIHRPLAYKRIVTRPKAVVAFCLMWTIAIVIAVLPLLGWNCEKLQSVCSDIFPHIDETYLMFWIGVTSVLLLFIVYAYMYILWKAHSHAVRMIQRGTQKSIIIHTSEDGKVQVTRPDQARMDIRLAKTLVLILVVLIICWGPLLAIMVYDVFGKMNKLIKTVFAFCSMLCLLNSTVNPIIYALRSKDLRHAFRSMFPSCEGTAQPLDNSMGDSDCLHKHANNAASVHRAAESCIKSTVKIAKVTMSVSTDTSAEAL
T1 sequence (P34972 whole entry): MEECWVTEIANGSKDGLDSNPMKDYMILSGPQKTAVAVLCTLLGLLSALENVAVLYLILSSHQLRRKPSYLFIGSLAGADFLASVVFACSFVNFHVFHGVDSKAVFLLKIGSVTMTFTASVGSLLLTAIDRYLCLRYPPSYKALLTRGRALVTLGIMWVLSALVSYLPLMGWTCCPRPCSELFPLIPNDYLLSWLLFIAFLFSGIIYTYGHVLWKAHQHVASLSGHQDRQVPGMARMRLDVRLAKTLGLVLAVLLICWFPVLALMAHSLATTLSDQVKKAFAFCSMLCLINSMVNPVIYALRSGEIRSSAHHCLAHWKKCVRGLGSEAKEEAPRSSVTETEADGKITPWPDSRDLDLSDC

Consider `CC(C)(C)[C@@H](CO)NC(=O)c1nn(-c2cnccn2)c2c1C[C@@H]1C[C@H]21`, for which the EC50 at Cannabinoid receptor 2 [1] is 59 nM; on Cannabinoid receptor 1 [3], greater than 10000 nM; at Cannabinoid receptor 2 [4] it was 53 nM; at Cannabinoid receptor 1 [6] it was greater than 10000 nM. The Emax at Cannabinoid receptor 2 [2] was determined as 107%; in [5], 95%. The half-life in [7] is greater than 1 h; in data set [8], greater than 1 h; in data set [9] it was 0.4 h. Moreover, the Kp at 2 h in data set [10] came to 0.1.

For the molecule `O=C(N[C@H](CO)C(F)(F)F)c1nn(-c2c[n+]([O-])ccn2)c2c1C[C@@H]1C[C@H]21`, the EC50 at Cannabinoid receptor 2 [1] is 280 nM; at Cannabinoid receptor 1 [3], greater than 10000 nM; at Cannabinoid receptor 2 [4], 530 nM; at Cannabinoid receptor 1 [6], greater than 10000 nM. The Emax is 98% at Cannabinoid receptor 2 [2] and 85% in data set [5]. The half-life in [7] and in [8] was greater than 1 h in each case.

As to `CC(C)(CO)NC(=O)c1nn(-c2cnccn2)c2c1C[C@H]1C[C@@H]21`, the Emax in data set [5] came out at 85%. In addition, the half-life in [7], in data set [8] and in [9] was greater than 1 h throughout.

In the case of `O=C(N[C@H](CO)c1ccccc1)c1nn(-c2c[n+]([O-])ccn2)c2c1C[C@@H]1C[C@H]21`, the Emax was determined as 96% on Cannabinoid receptor 2 [2] and 72% in data set [5]. Besides, the EC50 at Cannabinoid receptor 1 [3] was greater than 10000 nM; at Cannabinoid receptor 2 [4] it was 60 nM; on Cannabinoid receptor 1 [6], greater than 10000 nM. Also, the half-life in data set [7] and in [8] was greater than 1 h throughout.

`CC1(NC(=O)c2nn(-c3c[n+]([O-])ccn3)c3c2C[C@@H]2C[C@H]32)CC1`: the EC50 is 91 nM on Cannabinoid receptor 2 [1], greater than 10000 nM on Cannabinoid receptor 1 [3], 290 nM at Cannabinoid receptor 2 [4] and greater than 10000 nM on Cannabinoid receptor 1 [6]. Further, the values for the Emax (at Cannabinoid receptor 2 [2]; in data set [5]) were 102% and 81%, respectively.

For the molecule `CC(C)(CO)NC(=O)c1nn(-c2ccc(F)cc2F)c2c1C[C@H]1C[C@@H]21`, in data set [5], the Emax was 46%. In addition, the Activity in [11] stood at 68%.

With `CC(C)(C)[C@@H](CF)NC(=O)c1nn(-c2c[n+]([O-])ccn2)c2c1C[C@@H]1C[C@H]21`, the EC50 on Cannabinoid receptor 2 [1] was found to be 1.2 nM; on Cannabinoid receptor 1 [3], 1100 nM; at Cannabinoid receptor 2 [4] it was 1.5 nM; on Cannabinoid receptor 1 [6] it was 840 nM. Further, the Emax on Cannabinoid receptor 2 [2] was 107%; in data set [5] it was 97%; in [12], 107%; on Cannabinoid receptor 1 [13] it was 105%. Besides, the half-life in data set [7] and in data set [8] was greater than 1 h throughout.

`CC(C)(C)[C@@H](CO)NC(=O)c1nn(-c2cnccn2)c2c1C[C@H]1C[C@@H]21`: the 50% effective concentration (EC50) on Cannabinoid receptor 2 [1] is 26 nM; on Cannabinoid receptor 1 [3], greater than 10000 nM; on Cannabinoid receptor 2 [4], 21 nM; at Cannabinoid receptor 1 [6], greater than 10000 nM. Further, the Emax worked out at 104% at Cannabinoid receptor 2 [2] and 78% in data set [5]. For the same molecule, the half-life was greater than 1 h in [7], 0.633 h in data set [8] and 0.15 h in [9].

Take `O=C(NC1(C(F)(F)F)CC1)c1nn(-c2c[n+]([O-])ccn2)c2c1C[C@@H]1C[C@H]21`: the 50% effective concentration (EC50) was greater than 10000 nM at Cannabinoid receptor 1 [3], 14.5 nM at Cannabinoid receptor 2 [4] and greater than 10000 nM at Cannabinoid receptor 1 [6]. Also, the Emax in data set [5] amounted to 103%. In addition, the half-life in data set [7] and in [8] was greater than 1 h throughout.

As to `CC(C)[C@@H](CO)NC(=O)c1nn(-c2c[n+]([O-])ccn2)c2c1C[C@@H]1C[C@H]21`, the EC50 at Cannabinoid receptor 2 [1] is 46 nM; at Cannabinoid receptor 1 [3], greater than 10000 nM; on Cannabinoid receptor 2 [4], 55 nM; at Cannabinoid receptor 1 [6], greater than 10000 nM. Also, the Emax at Cannabinoid receptor 2 [2] turned out to be 103%; in data set [5] it was 88%. The half-life in data set [7] and in data set [8] was greater than 1 h in each case.

With `O=C(NC1(CO)CCCC1)c1nn(-c2c[n+]([O-])ccn2)c2c1C[C@@H]1C[C@H]21`, the EC50 was 5.6 nM at Cannabinoid receptor 2 [1], greater than 10000 nM at Cannabinoid receptor 1 [3], 6.8 nM at Cannabinoid receptor 2 [4] and greater than 10000 nM at Cannabinoid receptor 1 [6]. For the same molecule, the values for the Emax (on Cannabinoid receptor 2 [2]; in data set [5]) were 112% and 106%, respectively. For the same molecule, the half-life in data set [7] and in [8] was greater than 1 h each time.

In the case of `O=C(NC1(C(F)(F)F)CCC1)c1nn(-c2c[n+]([O-])ccn2)c2c1C[C@@H]1C[C@H]21`, the concentration for a half-maximal effect (EC50) at Cannabinoid receptor 2 [1] was 1.2 nM; on Cannabinoid receptor 1 [3] it was greater than 10000 nM; at Cannabinoid receptor 2 [4], 1.6 nM; on Cannabinoid receptor 1 [6], greater than 10000 nM. In addition, the Emax at Cannabinoid receptor 2 [2] came out at 115%; in [5], 106%. Also, the half-life in data set [7] and in data set [8] was greater than 1 h each time.

With `O=C(N[C@@H](CO)C(F)(F)F)c1nn(-c2c[n+]([O-])ccn2)c2c1C[C@@H]1C[C@H]21`, the EC50 is 17.2 nM at Cannabinoid receptor 2 [1], greater than 10000 nM on Cannabinoid receptor 1 [3], 35 nM at Cannabinoid receptor 2 [4] and greater than 10000 nM on Cannabinoid receptor 1 [6]. Further, the Emax on Cannabinoid receptor 2 [2] is 119%; in [5], 107%. Further, the half-life in data set [7] and in data set [8] was greater than 1 h each time.

Take `CC(C)(C)[C@H](CO)NC(=O)c1nn(-c2cnccn2)c2c1C[C@@H]1C[C@H]21`: the EC50 on Cannabinoid receptor 2 [1] is 560 nM; at Cannabinoid receptor 1 [3], greater than 10000 nM. Moreover, at Cannabinoid receptor 2 [2], the maximal effect (Emax) was 78%.

Consider `CCCCCCC(C)(C)c1ccc([C@@H]2C[C@H](O)CC[C@H]2CCCO)c(O)c1` [CP-55940], for which the Activity result in the data set on Rattus norvegicus [14] is “Toxic”.

In the case of `CC(C)(NC(=O)c1nn(-c2c[n+]([O-])ccn2)c2c1C[C@@H]1C[C@H]21)C(F)(F)F`, the EC50 at Cannabinoid receptor 2 [1] is 2.3 nM; at Cannabinoid receptor 1 [3] it was greater than 10000 nM; on Cannabinoid receptor 2 [4] it was 6.3 nM; on Cannabinoid receptor 1 [6], greater than 10000 nM. The maximal effect (Emax) at Cannabinoid receptor 2 [2] is 108%; in data set [5] it was 98%. Moreover, the half-life in data set [7] and in [8] was greater than 1 h throughout. Moreover, in [10], the Kp at 2 h stood at 0.83. Moreover, the Activity result in the data set with Rattus norvegicus [15] and in the data set with Rattus norvegicus [16] was “Non-Toxic” in each case.

As for `CC(C)[C@@H](CF)NC(=O)c1nn(-c2c[n+]([O-])ccn2)c2c1C[C@@H]1C[C@H]21`, the EC50 at Cannabinoid receptor 2 [1] turned out to be 3.8 nM; on Cannabinoid receptor 1 [3], 6100 nM; on Cannabinoid receptor 2 [4], 6.4 nM; at Cannabinoid receptor 1 [6] it was 2700 nM. Further, the Emax amounted to 98% at Cannabinoid receptor 2 [2], 87% in data set [5], 74% in [12] and 96% on Cannabinoid receptor 1 [13]. Moreover, the half-life in [7] and in data set [8] was greater than 1 h in each case.
